{"source": "paper PMC10499740", "about": "(Advances in Therapy, 2023)", "assay": "Plasma triptorelin concentration", "assay_type": "in vivo, Chinese children", "details": "human, im, 15 mg, SD", "outline": "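Children with CPP (age-limited, ≥20 kg) received 15 mg of the test compound's pamoate salt (delivering 11.25 mg) by intramuscular injection into the upper outer buttock on day 1 and months 3, 6 and 9. Sparse plasma sampling was done pre-dose, 4 h post-injection on day 1, at month 3 (pre-dose) and at month 6. Concentrations were measured by validated LC-MS/MS and reported as means.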", "data": [{"smiles": "CC(C)C[C@H](NC(=O)[C@@H](Cc1c[nH]c2ccccc12)NC(=O)[C@H](Cc1ccc(O)cc1)NC(=O)[C@H](CO)NC(=O)[C@H](Cc1c[nH]c2ccccc12)NC(=O)[C@H](Cc1c[nH]cn1)NC(=O)[C@@H]1CCC(=O)N1)C(=O)N[C@@H](CCCNC(=N)N)C(=O)N1CCC[C@H]1C(=O)NCC(N)=O", "note": "[triptorelin]", "values": [{"measurement": "level at 4 h", "value": "47.6 ± 23.9", "unit": "ng/mL"}]}]}
